Experimental data from ChEMBL document CHEMBL1141255, “Trijugin-type limonoids from the leaves of Cipadessa cinerascens” (2007).

How the values were obtained:
[1] = system: K562; experiment: Cytotoxicity against human K562 cells by MTT assay; format: functional; conditions: read-out: ED50 (the source's name)
Procedure, shortened: (§1)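 In vitro growth inhibition of A549 (human lung adenocarcinoma) and K562 (human […] leukemia) tumour cells. Potency is reported as ED50, the 50% effective dose of clonal inhibition, in µg/mL.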

[2] = system: A549; experiment: Cytotoxicity against human A549 cells by MTT assay; format: functional; conditions: read-out: ED50 (the source's name); procedure, shortened: as §1

SMILES | EC50 [1] | EC50 [2]
C=C1[C@@H]2C[C@@]3(C)[C@H](c4ccoc4)OC(=O)C[C@]13O[C@H]1C[C@@H](OC(C)=O)C(C)(C)[C@H](CC(=O)OC)[C@@]1(C)C2=O [CIPATRIJUGIN A] | > 5 µg/mL | > 5 µg/mL
C=C1[C@]2(OC(C)=O)C[C@@]3(C)[C@H](c4ccoc4)OC(=O)C[C@]13O[C@H]1C[C@@H](OC(C)=O)C(C)(C)[C@H](CC(=O)OC)[C@@]1(C)C2=O [CIPATRIJUGIN C] | > 5 µg/mL | > 5 µg/mL
C=C1[C@]2(O)C[C@@]3(C)[C@H](c4ccoc4)OC(=O)C[C@]13O[C@H]1C[C@@H](OC(C)=O)C(C)(C)[C@H](CC(=O)OC)[C@@]1(C)C2=O [CIPATRIJUGIN B] | > 5 µg/mL | > 5 µg/mL
COc1cccc2c1C(=O)c1c(O)c3c(c(O)c1C2=O)C[C@@](O)(C(=O)CO)C[C@@H]3O[C@H]1C[C@H](N)[C@H](O)[C@H](C)O1 [DOXORUBICIN] | 59.5 nM | 59.5 nM
COC(=O)C[C@H]1C(C)(C)[C@H](OC(C)=O)[C@H](OC(C)=O)[C@@H]2O[C@]34CC(=O)O[C@@H](c5ccoc5)[C@]3(C)[C@@H](OC(C)=O)[C@@H](C(=O)[C@@H]4C)[C@@]21C [CIPADESIN A] | > 5 µg/mL | > 5 µg/mL
C=C1[C@H]2C(=O)[C@@]3(C)[C@H](C[C@@H](OC(C)=O)C(C)(C)[C@@H]3CC(=O)OC)O[C@@]13CC(=O)O[C@@H](c1ccoc1)[C@]3(C)[C@H]2OC(C)=O [CIPATRIJUGIN D] | > 5 µg/mL | > 5 µg/mL
